Assay results from PubChem BioAssay.
The source made the active and inactive calls.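 The calls were made as follows, unless noted: active = viability loss from added drug above about 55%, and viability with drug at most 40%, in both replicates (limit read from the data, passing the limit was not always enough); inconclusive = both conditions met in only one replicate; inactive = neither replicate meets both conditions.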

Columns and labels:
[1] = Her2 expression decrease, cell viability multiplex – SKBR3 breast tumor cells, AlphaScreen, ATP viability, primary screen (AID 461;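 active = Her2 level under about 52% in both replicate screens, with viability over 70% of control, limit read from the data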;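 as to Her2 level: lower value means less Her2 protein in the cells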;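 as to viability: percent of carrier control wells set as 100% viability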); conditions: SKBR3 Her2 protein level, 18-24 h, measured here: SKBR3 viability, ATP luminescence, at 10 µM
[2] = target: Receptor tyrosine-protein kinase erbB-2 (Homo sapiens) (UniProt P04626); test: as above; conditions: 18-24 h, at 10 µM, stronger effect = lower value
[3] = reduced viability of SK-BR-3 breast cancer cells – cell-based, 24 h, human, pilot screen (AID 572;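 active = viability at or below 10% of carrier control in both of two separate runs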;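 also: compound exposure lasted between 18 and 24 h rather than exactly 24 h; 100% = carrier-treated control wells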); conditions: SK-BR-3 viability, CellTiter-Glo luminescence, at 10 µM, stronger effect = lower value
[4] = HUVEC growth inhibition – cell-based, human, primary screen (AID 575;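 active = viability at or below 30% in both replicate assays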;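 also: 100% = median of untreated cell wells with 0.1% DMSO on each plate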); conditions: HUVEC proliferation, CellTiter-Glo luminescence, 72 h; at 10 µM; stronger effect = lower value
Outline: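 system = HUVEC primary cells | amount = 1250 cells/well | buffer or medium = supplemented EBM, 2% fetal bovine serum | dosing = single-point 10 µM, DMSO 0.1% final | times = 72 h compound incubation | detection = CTG luminescence | read-out = % viability relative to median vehicle-well signal on each plate | control set = vehicle and MePR control wells | format = collagen-coated 384-well format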

[5] = H69AR cell proliferation blockers – human, duplicate replicates, primary screen (AID 580;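 active = viability at or under a set limit in both replicates, limit being median viability minus 3 SD, cut at about 48% in these data, passing the limit was not always enough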;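 also: 100% = mean luminescence of untreated wells and 0% = no signal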); conditions: H69AR lung tumor cells viability, ATP luminescence, 72 h; at 10 µM; stronger effect = lower value
[6] = MRP1 drug-resistance reversers in H69AR cells – cell-based, doxorubicin co-treatment, pilot screen (AID 601); conditions: CellTiter-Glo, 72 h, at 10 µM; for differential viability (reversal): stronger effect = higher value
[7] = yeast transport mutant growth inhibition pilot in 384-well plates, post-Golgi transport modulator project (AID 636; in the data active = inhibition above about 31%); conditions: absorbance 615 nm, about 18 h, stronger effect = higher value
[8] = growth suppression of yeast trafficking mutant, preliminary HTS, modulators of trafficking downstream of Golgi apparatus project, 1536-format plate, OD 615 nm (AID 637; in the data active = inhibition above about 30%); conditions: yeast transport mutant growth, absorbance 615 nm, 18 h; stronger effect = higher value
[9] = H69AR cells + 2 uM doxorubicin, measured here: viability with 2 uM doxorubicin, stronger effect = lower value
[10] = H69AR cells, compound alone cytotoxicity

Sequence of Receptor tyrosine-protein kinase erbB-2 (Homo sapiens) (P04626 whole entry, looked up): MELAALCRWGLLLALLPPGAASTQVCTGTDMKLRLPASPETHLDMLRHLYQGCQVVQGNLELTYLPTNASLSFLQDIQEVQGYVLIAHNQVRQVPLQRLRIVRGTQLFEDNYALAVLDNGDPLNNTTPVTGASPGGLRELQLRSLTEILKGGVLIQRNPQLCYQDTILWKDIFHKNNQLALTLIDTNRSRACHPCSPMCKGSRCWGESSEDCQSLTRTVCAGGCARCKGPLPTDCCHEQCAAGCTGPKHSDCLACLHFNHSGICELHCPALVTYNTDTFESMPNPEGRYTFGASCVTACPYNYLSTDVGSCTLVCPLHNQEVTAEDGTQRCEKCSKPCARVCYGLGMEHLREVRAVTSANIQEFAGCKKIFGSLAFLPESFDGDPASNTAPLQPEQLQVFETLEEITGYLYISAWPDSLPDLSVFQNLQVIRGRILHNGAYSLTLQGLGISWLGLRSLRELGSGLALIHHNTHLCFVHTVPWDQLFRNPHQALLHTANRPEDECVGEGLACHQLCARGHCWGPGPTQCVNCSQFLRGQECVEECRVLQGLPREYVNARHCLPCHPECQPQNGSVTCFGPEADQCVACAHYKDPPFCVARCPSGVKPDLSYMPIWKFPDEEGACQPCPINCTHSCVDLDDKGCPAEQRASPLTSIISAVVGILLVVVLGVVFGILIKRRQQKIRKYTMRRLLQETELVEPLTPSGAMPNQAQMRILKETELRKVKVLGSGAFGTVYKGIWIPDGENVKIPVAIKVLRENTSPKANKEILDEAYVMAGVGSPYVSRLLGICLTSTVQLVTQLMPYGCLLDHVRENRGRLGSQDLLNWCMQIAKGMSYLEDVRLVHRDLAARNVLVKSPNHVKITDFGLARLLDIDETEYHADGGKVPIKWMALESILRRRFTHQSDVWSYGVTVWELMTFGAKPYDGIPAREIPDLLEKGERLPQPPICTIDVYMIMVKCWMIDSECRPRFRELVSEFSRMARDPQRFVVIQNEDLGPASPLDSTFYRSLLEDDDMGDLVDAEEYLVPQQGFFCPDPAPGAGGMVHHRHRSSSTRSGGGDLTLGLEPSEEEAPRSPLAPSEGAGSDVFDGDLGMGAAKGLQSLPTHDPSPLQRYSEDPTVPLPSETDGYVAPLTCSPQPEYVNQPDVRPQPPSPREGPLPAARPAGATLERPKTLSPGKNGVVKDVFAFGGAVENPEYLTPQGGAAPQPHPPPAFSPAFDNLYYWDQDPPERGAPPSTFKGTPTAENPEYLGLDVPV

Row | Structure (SMILES) | viability [1] | Her2 level [2] | viability [3] | viability [4] | viability [5] | differential viability (reversal) ([6]; H69AR cells + 2 uM doxorubicin) | viability [6, 9] | viability [6, 10] | inhibition [7] | inhibition [8]
1 | CCOc1cc(C2C(C#N)=C(N)OC(C)=C2C(C)=O)cc(Br)c1O (stereo not given) | 114% | 91% (inactive) | 114% (inactive) | 120% (inactive) | 90.3% (inactive) | 6.05% (inactive) | 84.2% | 90.3% | -5.95% (inactive) | -6.83% (inactive)
2 | COc1ccc2nc(SCC(=O)NC(C)C)[nH]c2c1 | 104% | 106% (inactive) | 104% (inactive) | 102% (inactive) | 96.4% (inactive) | 4.97% (inactive) | 91.4% | 96.4% | 3.25% (inactive) | -10.8% (inactive)
3 | Cc1noc(C)c1CSc1nnc(-c2ccncc2)n1-c1cccc(Cl)c1C | 81.5% | 93.5% (inactive) | 81.5% (inactive) | 81% (inactive) | 88.4% (inactive) | 2.37% (inactive) | 86% | 88.4% | -3.42% (inactive) | -8.25% (inactive)
4 | COc1ccc2nc(NC(=O)C3CCCN(S(=O)(=O)c4cccc5nsnc45)C3)sc2c1 (stereo not given) | 96.5% | 97.5% (inactive) | 96.5% (inactive) | 75% (inactive) | 83.1% (inactive) | -10.1% (inactive) | 93.2% | 83.1% | 4.53% (inactive) | -2.7% (inactive)
5 | Cc1cc(C)n(-c2ccc(C(=O)Nc3ccc4c(c3)OCCO4)cc2)n1 | 93% | 77.5% (inactive) | 93% (inactive) | 62.2% (inactive) | 89% (inactive) | -6.18% (inactive) | 95.2% | 89% | 1.03% (inactive) | -2% (inactive)
6 | O=C(O)CCCNS(=O)(=O)c1ccc(NCc2ccccc2)c(C(=O)O)c1 | 87% | 94% (inactive) | 87% (inactive) | 92.3% (inactive) | 93% (inactive) | 1.6% (inactive) | 91.4% | 93% | -6.89% (inactive) | 0.83% (inactive)
7 | Cc1nnc(SCC(=O)Nc2ccc(Br)cn2)[nH]c1=O | 118% | 85% (inactive) | 118% (inactive) | 98.7% (inactive) | 98.3% (inactive) | 4.71% (inactive) | 93.6% | 98.3% | 1.84% (inactive) | 8.17% (inactive)
8 | N#CCCn1ccc(NC(=O)c2ccc(Cl)cc2)n1 | 79% | 87.5% (inactive) | 79% (inactive) | 102% (inactive) | 97% (inactive) | 8.88% (inactive) | 88.1% | 97% | -5.27% (inactive) | -0.66% (inactive)
9 | CCOC(=O)CNC(=O)Nc1ccccc1C(=O)OC | 116% | 86.5% (inactive) | 116% (inactive) | 96.7% (inactive) | 94.1% (inactive) | 8.77% (inactive) | 85.3% | 94.1% | -2.5% (inactive) | 1.29% (inactive)
10 | Cc1cccc(N(CC(N)=O)S(C)(=O)=O)c1C | 102% | 100% (inactive) | 102% (inactive) | 107% (inactive) | 92% (inactive) | 4.79% (inactive) | 87.2% | 92% | -2.76% (inactive) | 0.82% (inactive)
11 | COc1cc2c(c(OC)c1)C(c1ccncc1)CC(=O)N2 (stereo not given) | 89% | 96.5% (inactive) | 89% (inactive) | 91.7% (inactive) | 111% (inactive) | 21.4% (inactive) | 89.8% | 111% | 1.73% (inactive) | -5.57% (inactive)
12 | CCN(CC)S(=O)(=O)c1ccc(C(=O)Oc2ccc3c(c2)OCO3)cc1 | 101% | 84% (inactive) | 101% (inactive) | 86.6% (inactive) | 90.5% (inactive) | 4.36% (inactive) | 86.1% | 90.5% | -5.53% (inactive) | -4.13% (inactive)
13 | CCN(CCNC(=O)CS(=O)(=O)Cc1nc(-c2cccc(OC)c2)oc1C)c1ccccc1 | 97.5% | 105% (inactive) | 97.5% (inactive) | 78.4% (inactive) | 99% (inactive) | -10.6% (inactive) | 110% | 99% | -6.67% (inactive) | -0.48% (inactive)
14 | COc1cc(SC)ccc1C(=O)Nc1ccon1 | 98.5% | 104% (inactive) | 98.5% (inactive) | 93% (inactive) | 101% (inactive) | 6.34% (inactive) | 94.5% | 101% | 0.27% (inactive) | 18.6% (inactive)
15 | CCC(=O)NC1(C(F)(F)F)C(=O)NC(C)=C1C#N (stereo not given) | 102% | 84.5% (inactive) | 102% (inactive) | 101% (inactive) | 97.9% (inactive) | 5.2% (inactive) | 92.7% | 97.9% | -4.74% (inactive) | 1.59% (inactive)
